Reference: publication PMC12722729 (Scientific Reports, 2025)
Several values for one entry are separate records, joined by “and”; a condition that tells them apart may be missing. Equal entries are not always repeated. Where two headings read alike, the source gives them in different places.

Tests used:
Jurkat cells [1] = assay: MTT cytotoxicity assay, Jurkat cells; type: cell-based, human; settings: read-out: IC50 for Jurkat cell proliferation, 24 h
Outline: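 Jurkat E6-1 cells were grown in RPMI-1640 with L-glutamine, 10% FBS and 1% penicillin-streptomycin at 37 °C and 5% CO2. The test compound was diluted 1:2 serially in medium from a top concentration of 10 or 5 µM. Cells at a final 1 × 10⁶ cells/mL were exposed for 24 h. MTT was added (final 0.45 mg/mL) for 4 h at 37 °C, formazan was dissolved in DMSO, and OD was read at 570 nm. IC50 was taken as 50% growth inhibition. Three independent experiments, mean ± SEM.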

WIL2-NS cells = assay: MTT cytotoxicity and selectivity index, WIL2-NS cells; type: cell-based, human; settings: IC50 WIL2-NS compared to IC50 Jurkat
Jurkat cells [2] = assay: Annexin V-FITC/propidium iodide labelling; type: cell-based, human; settings: 24 h, each compound at its IC50, mean ± SEM
Outline: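 Cells were spun at 220 x g for 5 min at 4 °C and washed in chilled PBS. They were stained with Annexin V-FITC in binding buffer for 13 min at room temperature in the dark, then with PI for 2 min. Samples were diluted in binding buffer and analysed by flow cytometry.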

Jurkat cells [3] = assay: Cell cycle checkpoint analysis; type: cell-based, human; settings: OC2 at IC50, 2 and 4 h
Jurkat cells [4] = assay: TMRE staining, mitochondrial membrane potential; type: cell-based, human
Jurkat cells [5] = assay: DHE staining, intracellular ROS; type: cell-based, human; settings: OC2 at IC50, 1-6 h
Jurkat cells [6] = assay: NAC pre-treatment followed by Annexin V-FITC/PI; type: cell-based, human; settings: 20 or 50 µM NAC 1 h, then OC2 at IC50 24 h
caspase-9 = assay: CaspGLOW active caspase staining, caspase-9; type: cell-based, human; settings: Jurkat, OC2 at IC50, 2 and 4 h
Outline: (§1)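 Jurkat E6-1 cells in RPMI-1640 with 10% FBS at 1 × 10⁶ cells/mL were exposed to the test compound for 2 or 4 h. Cells were washed, resuspended in fresh medium and stained 1 h at 37 °C with a FITC-conjugated inhibitor: IETD-FMK (caspase-8), LEHD-FMK (caspase-9) or DEVD-FMK (caspase-3). After washing, cells were read by flow cytometry. Mean ± SEM of 3 replicates; ANOVA/Tukey versus untreated.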

caspase-8 = assay: CaspGLOW active caspase staining, caspase-8; type: cell-based, human; settings: Jurkat, OC2 at IC50, 2 and 4 h
Outline: as §1

caspase-3 = assay: CaspGLOW active caspase staining, caspase-3; type: cell-based, human; settings: Jurkat, OC2 at IC50, 4 h
Outline: as §1

p21 = assay: Western blot, p21; type: cell-based, human; settings: Jurkat, OC2 at IC50, 0.5-6 h
Outline: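 Jurkat cells at 1 × 10⁶ cells/mL were treated for 0.5 to 6 h, then washed in ice-cold PBS and lysed in RIPA buffer (spun 13500 rpm, 30 min, 4 °C). Protein was measured by Bradford assay and 25 µg per lane run on SDS-PAGE, then transferred to PVDF. Blots were blocked in 5% BSA/TBS-T for 1.5 h, given primary antibody overnight at 4 °C and HRP anti-rabbit for 1 h, then detected by ECL. β-actin served as loading control; band intensity is in arbitrary units, n = 3.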

cleaved-PARP = assay: Western blot, cleaved-PARP; type: cell-based, human; settings: Jurkat, OC2 at IC50, 0.5-6 h
Outline: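 Jurkat cells (1 × 10⁶ cells/mL) were treated with the test compound at its IC50 for 0.5–6 h. Cells were washed in ice-cold PBS and lysed in RIPA, and lysates were cleared at 13500 rpm for 30 min at 4 °C; protein was measured by Bradford. 25 µg per lane was run on SDS-PAGE and transferred to PVDF. Membranes were blocked in 5% BSA/TBS-T for 1.5 h, given primary antibody overnight at 4 °C and HRP anti-rabbit for 1 h, and developed by ECL. β-actin served as loading control. Three independent replicates, arbitrary units, mean ± SEM.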

K562 cells = settings: cited from earlier work
[7] = cited from earlier work

Q: With `C=CCN(CC=C)C(=S)[S][Sn]([c]1ccccc1)([c]1ccccc1)[c]1ccccc1` [OC4, Triphenyltin(IV) diallyl dithiocarbamate] as the compound, how does the IC50 (Jurkat cells [1]; MTT, mean ± S.E.M) read?
A: 200 ± 10 nM

Q: And the “Selectivity index (SI)” value (WIL2-NS cells)?
A: 1

Q: What about the “Percentage of apoptotic events” value (Jurkat cells [2]) of the same compound?
A: 84.5 ± 5.3%

Q: With `COc1cc([C@@H]2c3cc4c(cc3[C@@H](O[C@@H]3O[C@@H]5CO[C@@H](C)O[C@H]5[C@H](O)[C@H]3O)[C@H]3COC(=O)[C@H]23)OCO4)cc(OC)c1O` [ETO, Etoposide, reference compound] as the compound, how does the IC50 (Jurkat cells [1]; Homo sapiens, Jurkat) read?
A: 870 ± 60 nM

Q: Which results are given for `CC(C)N(C(=S)[S][Sn]([S]C(=S)N(C(C)C)C(C)C)([c]1ccccc1)[c]1ccccc1)C(C)C` [OC1, Diphenyltin(IV) diisopropyl dithiocarbamate]?
A: IC50 (Jurkat cells [1]; MTT, mean ± S.E.M): 7100 ± 600 nM; Selectivity index (SI) (WIL2-NS cells): 0.37; Percentage of apoptotic events (Jurkat cells [2]): 68.1 ± 4.2%

Q: Which results are given for `CC(C)N(C(=S)[S][Sn]([c]1ccccc1)([c]1ccccc1)[c]1ccccc1)C(C)C` [OC2, Triphenyltin(IV) diisopropyl dithiocarbamate]?
A: IC50 (Jurkat cells [1]; MTT, mean ± S.E.M): 100 ± 10 nM; Selectivity index (SI) (WIL2-NS cells): 5.5; Percentage of apoptotic events (Jurkat cells [2]): 55.6 ± 5.0% and 55% and 55.6 ± 4.95%; Cell cycle distribution (Jurkat cells [3]): halted the Jurkat cell cycle in the G0/G1 phase; TMRE-negative cells (loss of ΔΨm) (Jurkat cells [4]; OC2 at IC50, 1 h): slight increase in TMRE-negative cells; TMRE-negative cells (loss of ΔΨm) (Jurkat cells [4]; OC2 at IC50, 2 h): 33.0 ± 4.5%; TMRE-negative cells (loss of ΔΨm) (Jurkat cells [4]; OC2 at IC50, 4 h): 37.4 ± 2.4%; TMRE-negative cells (loss of ΔΨm) (Jurkat cells [4]; OC2 at IC50, 6 h): 43.2 ± 5.5%; Intracellular ROS production (Jurkat cells [5]): time-dependent increase in ROS production; Apoptotic cells after NAC pre-treatment (Jurkat cells [6]): significantly decreased the number of apoptotic cells; Cells with active caspase-9 (caspase-9): steadily increased from 2 to 4 h post-treatment; Caspase-8 activation (caspase-8): remained unchanged compared to the control up to 4 h; Caspase-3 positive cells (caspase-3): significant increase in caspase-3 positive cells; p21 protein expression (p21): statistically significant (p < 0.05) at later time points (4 and 6 h); Cleaved-PARP protein expression (cleaved-PARP): marked rise (p < 0.05) at 6 h; ROS levels, K562 (K562 cells; IC50 dose, 6 h): substantial elevation in ROS levels (p < 0.05); Apoptotic cells, K562 (K562 cells; at IC50 concentration): 57.1 ± 4.5%; Cell cycle progression, K562 (K562 cells): blocking cell cycle progression at the S phase checkpoint; Selectivity index (SI), K562 cells (K562 cells): 1; IC50 (K562 cells; read-out: IC50 (inhibiting 50% of cell growth), K562 cells): 550 nM; Predicted CaCo2 permeability / intestinal absorption ([7]; ADMETlab prediction): might possess good intestinal absorption; Inhibition of major CYP450 enzymes (predicted) ([7]; in silico): predicted not to inhibit any major CYP450 enzymes; Mutagenic and carcinogenic potential (predicted) ([7]; in silico): may lack mutagenic and carcinogenic potential; P-gp substrate or inhibitor (predicted) ([7]; in silico): unlikely to be a substrate or inhibitor of P-gp; Skin sensitization or liver injury (predicted) ([7]; in silico): might not cause skin sensitization or liver injury

Q: With `C=CCN(CC=C)C(=S)[S][Sn]([S]C(=S)N(CC=C)CC=C)([c]1ccccc1)[c]1ccccc1` [OC3, Diphenyltin(IV) diallyl dithiocarbamate] as the compound, how does the IC50 (Jurkat cells [1]; MTT, mean ± S.E.M) read?
A: 2800 ± 130 nM

Q: And the “Selectivity index (SI)” value (WIL2-NS cells)?
A: 0.42

Q: What about the “Percentage of apoptotic events” value (Jurkat cells [2]) of the same compound?
A: 86.7 ± 2.9%

Q: Which results are given for `CCN(CC)C(=S)[S][Sn]([c]1ccccc1)([c]1ccccc1)[c]1ccccc1` [OC5, Triphenyltin(IV) diethyldithiocarbamate]?
A: IC50 (Jurkat cells [1]; MTT, mean ± S.E.M): 350 ± 10 nM; Selectivity index (SI) (WIL2-NS cells): 0.57; Percentage of apoptotic events (Jurkat cells [2]): 73.4 ± 4.8%
